High-throughput results (PubChem)
ERp5 inh: inhibitors of human ERp5; ERp5 insulin aggregation, absorbance 650 nm, 90 min; 350,000 tested, 0.05% active; Q15084; inhibition, % at 9.99 µM; AID 651711;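 active = mean replicate inhibition above about 25%, with every replicate also reaching it, limit read from the data, passing the limit was not always enough; inconclusive = only one of those two criteria met; inactive = neither criterion met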
FN deposit inh: fibronectin deposition inhibition; 350,000 tested, 0.086% active; inhibition, % at 12.6 µM; AH1F fibroblasts, Alexa488-fibronectin deposition fluorescence, overnight;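 active = mean inhibition across replicates of 30% or more, regardless of how many single replicates reach that level; inconclusive = mean under 30% yet at least half of replicates reach 30%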;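 note: positive control wells lacked labelled fibronectin entirely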
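test system = AH1F fibroblasts assembling fluorescent fibronectin matrix | quantity = 10000 AH1F cells per well | buffer or medium = DMEM plus 2% serum, read in PBS | doses = single dose, pinned | incubation = 1 h cell attachment, overnight exposure to compound and label | detection = fluorescence at 485 nm excitation, 525 nm emission | read-out basis = inhibition from reduced deposited-fibronectin fluorescence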
FGF22 binding: binders of recombinant human FGF22 by thermal shift; Q9HCT0; SYPRO orange fluorescence; percent of sucrose octasulfate shift, DMSO zero; activity (Tm shift, normalised), % at 9.99 µM; 340,000 tested, 1.5% active;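 active = mean Tm shift, scaled 0 neutral to 100 positive control, at about 1.3% or above, every replicate too, limit read from the data; inconclusive = no clear call, values can overlap the other calls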
Target sequence (Q9HCT0 whole entry, looked up): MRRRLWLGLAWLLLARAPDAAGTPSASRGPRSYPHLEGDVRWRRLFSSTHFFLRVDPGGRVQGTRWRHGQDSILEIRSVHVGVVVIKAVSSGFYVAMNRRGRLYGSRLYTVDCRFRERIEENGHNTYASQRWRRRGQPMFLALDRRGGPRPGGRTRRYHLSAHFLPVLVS
ARNT TACC3 PPI: disrupts binding between human ARNT and TACC3. AID 623870. 390,000 tested, 0.66% active. inhibition, % at 9.99 µM. AlphaScreen His-ARNT PAS-B/GST-TACC3 binding, luminescence; TACC3 fragment carries E629A point mutation;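 active = mean inhibition of replicates at least 50% and at least half of replicates each reaching 50%; inconclusive = half or more replicates reach 50% but mean below 50%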;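 note: 0% = complete ARNT plus TACC3 wells and 100% = ARNT alone without TACC3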
MLL AF4-AF9 inh: MLL-AF4/AF9 protein interaction inhibition | AID 651704 | 350,000 tested, 0.47% active | inhibition, % at 10 µM | P42568 | AlphaScreen, biotin-AF4 peptide binding to FLAG-AF9;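 active = every replicate reaching a set inhibition limit, whatever the replicate mean, cut at about 25% in these data; inconclusive = mean inhibition reaches that limit but some replicates miss it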;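 note: 0% = plate neutral control median and 100% = total signal loss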
PDI turbidity: PDI (human) enzyme inhibition. P07237. PDI insulin aggregation turbidity, A650, 90 min. inhibition, % at 10 µM. 350,000 tested, 0.052% active. AID 588391;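 active = mean inhibition across replicates of 30% or more, whatever share of single replicates reach that level; inconclusive = mean inhibition below 30% while every single replicate reaches 30%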
Target sequence (P07237 whole entry, looked up): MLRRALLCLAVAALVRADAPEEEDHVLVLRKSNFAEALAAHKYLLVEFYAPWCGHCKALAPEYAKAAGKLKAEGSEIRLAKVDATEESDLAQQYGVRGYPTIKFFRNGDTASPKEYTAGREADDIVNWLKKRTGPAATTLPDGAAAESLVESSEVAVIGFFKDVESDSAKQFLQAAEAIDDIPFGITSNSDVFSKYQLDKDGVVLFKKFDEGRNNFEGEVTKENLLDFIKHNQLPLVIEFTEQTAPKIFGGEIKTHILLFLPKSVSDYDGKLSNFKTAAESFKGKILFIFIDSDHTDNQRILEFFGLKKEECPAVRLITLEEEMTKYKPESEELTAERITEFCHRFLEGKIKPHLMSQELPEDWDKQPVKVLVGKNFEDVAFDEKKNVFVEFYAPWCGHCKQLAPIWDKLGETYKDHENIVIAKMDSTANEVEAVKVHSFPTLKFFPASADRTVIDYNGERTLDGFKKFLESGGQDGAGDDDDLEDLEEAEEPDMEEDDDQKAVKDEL
ARNT Alpha ctr-1: counter-screen for ARNT/TACC3 inhibitors: AlphaScreen artifacts; 1,200 tested, 50% active; AC50, µM (top dose mostly 68 µM), without a hit: top-dose activity change, negative = signal decrease; shares compounds with ARNT TACC3 PPI; His-ARNT PASB-GST AlphaScreen artifact counter-screen, luminescence; AID 651705;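 active = every separate test run was called active for a drop in luminescence, with AC50 within twice the top valid dose, actives reach about 71 µM in these data; inconclusive = the separate test runs disagree in their calls; inactive = all runs inactive, including signal change in the wrong direction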
ARNT Alpha ctr-2: counter-screen for ARNT-TACC3 inhibitors: AlphaScreen artifacts; shares compounds with ARNT TACC3 PPI; Dual-tagged His-ARNT PASB-GST AlphaScreen artifact counter-screen; AC50, µM; 45 tested, 70% active; AID 720564;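 active = luminescence drop, with half-maximal potency fitted within twice the sample's top valid dose, cut at about 70 µM in these data; inactive = the rest, including signal moving the wrong way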
Active calls of the source: *; [ ] = another dose, or the depositor's remark. Compounds with a hit are over-represented: about 2.1% of the library has one in this group of screens.

For CCC(NC(=O)CCc1c(C)c2cc3c(-c4ccccc4)coc3cc2oc1=O)C(=O)O (stereo not given) the results were ERp5 inh 0.5, FN deposit inh -19.8, FGF22 binding -0.1, ARNT TACC3 PPI 26.6, MLL AF4-AF9 inh -2.8 and PDI turbidity 5.8.
`COCCNC(=O)c1ccc(-c2cn[nH]c2)c2ccoc12` gave ERp5 inh -2.0, FN deposit inh 22.8, FGF22 binding -0.2, MLL AF4-AF9 inh -1.5 and PDI turbidity 5.7.
Cc1ccccc1C(=O)Nc1nnc(-c2ccco2)o1 was read as ERp5 inh -1.5, FN deposit inh -0.8, FGF22 binding 0.0, ARNT TACC3 PPI 61.6*, MLL AF4-AF9 inh 1.9, PDI turbidity -1.9 and ARNT Alpha ctr-1 -32.7%.
For O=C(CSc1cccc2cccnc12)N/N=C/c1cccc(O)c1 the results were ERp5 inh 6.6, FN deposit inh 5.8, FGF22 binding 42.8, ARNT TACC3 PPI 27.5, MLL AF4-AF9 inh 2.3 and PDI turbidity 9.5.
Screening O=C(CSc1n[nH]c(-c2ccccn2)n1)Nc1ccc(Cl)cc1 returned ERp5 inh 5.6, FN deposit inh 11.5, FGF22 binding -0.1, ARNT TACC3 PPI 67.7*, MLL AF4-AF9 inh -0.2, PDI turbidity -2.6, ARNT Alpha ctr-1 32.2µM* and ARNT Alpha ctr-2 11.3*.
CC(=O)N(C)C[C@H]1Oc2ncc(-c3cccnc3)cc2C(=O)N([C@H](C)CO)C[C@H]1C was read as ERp5 inh -2.9, FN deposit inh 0.2, FGF22 binding 0.0, ARNT TACC3 PPI -7.7 and MLL AF4-AF9 inh -3.4.
`COCC(=O)Nc1ccc2c(c1)C(=O)N(C)[C@@H]1CC[C@@H](CC(=O)NCc3cccc(F)c3)O[C@H]1CO2` gave FN deposit inh -4.8, FGF22 binding -0.3 and ARNT TACC3 PPI 9.6.
For CCN1CCN(c2ccc(NC(=O)c3cccc(S(=O)(=O)N4CCCC4)c3)cc2)CC1 the results were ERp5 inh 2.8, FGF22 binding -0.2, ARNT TACC3 PPI 56.2*, MLL AF4-AF9 inh 8.5, PDI turbidity 13.9 and ARNT Alpha ctr-1 -4.1%.
`C[C@@H]1CN([C@@H](C)CO)C(=O)c2cc(NC(=O)CCN3CCOCC3)ccc2O[C@@H]1CN(C)Cc1ccncc1` gave ERp5 inh -3.6, FGF22 binding -0.2, ARNT TACC3 PPI 50.8*, MLL AF4-AF9 inh -1.8 and ARNT Alpha ctr-1 -6.8%[38 µM].
`Cc1nnc(SCC(=O)Nc2nnc(-c3ccccc3)o2)s1` gave ERp5 inh -6.9, FGF22 binding -0.1, ARNT TACC3 PPI 55.6*, MLL AF4-AF9 inh inconclusive, PDI turbidity -10.0 and ARNT Alpha ctr-1 -31.3%.
For COc1ccc2c3c(n(C)c2c1)[C@@H](CO)N(C(=O)CN(C)C)CC31CN(C(=O)C2CCC2)C1 the results were MLL AF4-AF9 inh 0.8.
C[C@]12CC[C@H](O)CC1=CCC1C2CC[C@@]2(C)C1CC[C@@H]2NC(=O)[C@@H](N)Cc1cnc[nH]1 (stereo not given in full) was read as ERp5 inh -1.4, FGF22 binding -0.1, ARNT TACC3 PPI 62.3*, MLL AF4-AF9 inh 1.5, PDI turbidity 13.0 and ARNT Alpha ctr-1 -11.9%.
For CC(C)NC(=O)N[C@@H]1CC[C@@H](CCNS(=O)(=O)c2ccc(Cl)cc2)O[C@@H]1CO the results were ERp5 inh 9.8, FGF22 binding 0.2, ARNT TACC3 PPI -6.4 and MLL AF4-AF9 inh -0.5.
`O=C(O)c1cccc(N/N=C/c2ccc(F)c(F)c2)c1` gave ERp5 inh 4.6, FN deposit inh 2.6, FGF22 binding 42.6, ARNT TACC3 PPI -4.0, MLL AF4-AF9 inh 1.4 and PDI turbidity 5.2.
For CCC(=O)N1C[C@H](C)[C@@H](OC)CN(C)C(=O)c2cc(NC(=O)c3cc(C)on3)ccc2OC[C@@H]1C the results were FN deposit inh -0.3.
`Cc1cccc(NC(=O)CSc2ccc(-c3ccccn3)nn2)c1C` gave ERp5 inh -0.2, FN deposit inh -4.2, FGF22 binding -0.1, ARNT TACC3 PPI 54.9*, MLL AF4-AF9 inh -4.6, PDI turbidity -5.7, ARNT Alpha ctr-1 30.4µM* and ARNT Alpha ctr-2 22.8*.
Screening COc1ccccc1-c1cnc2c(c1)C(=O)N([C@@H](C)CO)C[C@@H](C)[C@H](CN(C)Cc1cncnc1)O2 returned ERp5 inh 0.3, FGF22 binding 0.1, ARNT TACC3 PPI -1.4 and MLL AF4-AF9 inh -6.8.
`COc1cc(CNCc2ccccn2)ccc1OCc1ccc(Cl)cc1` gave ERp5 inh 0.6, FGF22 binding 0.2, ARNT TACC3 PPI 52.7*, MLL AF4-AF9 inh 11.2, PDI turbidity 13.2 and ARNT Alpha ctr-1 -30.0%.
Screening C[C@@H]1CN([C@@H](C)CO)C(=O)c2cc(NC(=O)C3CCCCC3)ccc2O[C@@H](C)CCCCO[C@@H]1CN(C)C(=O)Nc1cccc2ccccc12 returned ERp5 inh -1.3, FGF22 binding -1.0, ARNT TACC3 PPI -4.5 and MLL AF4-AF9 inh -1.6.
Screening C/C=C/c1ccc([C@@H]2[C@@H](CO)N(C(=O)C3CCCC3)C23CN(C(=O)NC(C)C)C3)cc1 returned ERp5 inh -2.0, FN deposit inh -12.0 and MLL AF4-AF9 inh 1.3.
For c1ccc(-c2nnc(-c3ccccn3)nc2Nc2cnc3ccccc3n2)cc1 the results were ARNT Alpha ctr-1 0.762µM*.
Screening CC(C)NC(=O)N(C)C[C@H]1Oc2ccc(N(C)C)cc2CC(=O)N([C@@H](C)CO)C[C@@H]1C returned ERp5 inh -5.5, FGF22 binding 0.0, ARNT TACC3 PPI 60.2*, MLL AF4-AF9 inh -2.3 and ARNT Alpha ctr-1 9.5%[42 µM].
O=C(C=Cc1cccnc1)c1ccccc1 was read as ERp5 inh 13.8, FN deposit inh 3.1, FGF22 binding -0.3, ARNT TACC3 PPI -14.0, MLL AF4-AF9 inh -2.5 and PDI turbidity -0.1.
For O=C(NCc1ccccn1)Nc1cccc(Cl)c1 the results were ERp5 inh 4.6, FGF22 binding 0.2, ARNT TACC3 PPI 16.0, MLL AF4-AF9 inh 3.0 and PDI turbidity inconclusive.
Screening O=C(O)c1ncn(Cc2ccccc2)c1C(=O)O returned ARNT TACC3 PPI 61.6*, PDI turbidity 1.4 and ARNT Alpha ctr-1 -22.5%.
`COc1cc(-c2nnc(NC(=O)c3ccco3)o2)cc(OC)c1OC` gave ERp5 inh -1.1, FN deposit inh -1.4, FGF22 binding -0.3, ARNT TACC3 PPI 43.0*, MLL AF4-AF9 inh 2.6, PDI turbidity -0.3 and ARNT Alpha ctr-1 -13.4%.
